According to ChEMBL document CHEMBL1124364, “3-Sulfonyl-1-carba-1-dethiacephems” (1989):
In brackets after ≈: the same amount, converted by molar mass.

Key:
Assay type in all cases: functional
[1] = tested on: Enterobacter cloacae; assay: Minimum inhibitory concentration against Enterobacter cloacae (265A beta-lactamase containing); conditions: Enterobacter cloacae; read-out: MIC
In short: (§1)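 Agar dilution: compounds diluted in 0.1 M phosphate buffer pH 7.0 and incorporated into Mueller-Hinton agar with 1% Bacto-Supplement C at 50 °C. Fresh overnight cultures diluted to about 1×10^4 cells/µL; 1 µL spotted on plates. Incubated overnight at 35 °C in ambient air. MIC taken as the lowest concentration preventing visible growth.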

[2] = tested on: Enterobacter cloacae; assay: Minimum inhibitory concentration against Enterobacter cloacae (EB5); conditions: Enterobacter cloacae; read-out: MIC; in short: as §1
[3] = tested on: Escherichia coli; assay: Minimum inhibitory concentration against Escherichia coli (EC14); conditions: Escherichia coli; read-out: MIC; in short: as §1
[4] = tested on: Escherichia coli; assay: Minimum inhibitory concentration against Escherichia coli (TEM beta-lactamase containing); conditions: Escherichia coli; read-out: MIC; in short: as §1
[5] = tested on: Haemophilus influenzae; assay: Minimum inhibitory concentration against Haemophilus influenzae (C.L.); conditions: Haemophilus influenzae; read-out: MIC; in short: as §1
[6] = tested on: Klebsiella; assay: Minimum inhibitory concentration against Klebsiella (KAE beta-lactamase containing); conditions: Klebsiella; read-out: MIC; in short: as §1
[7] = tested on: Klebsiella; assay: Minimum inhibitory concentration against Klebsiella (X26); conditions: Klebsiella; read-out: MIC; in short: as §1
[8] = tested on: Morganella morganii; assay: Minimum inhibitory concentration against Proteus morganii (PR 15); conditions: Morganella morganii; read-out: MIC; in short: as §1
[9] = tested on: Pseudomonas aeruginosa; assay: Minimum inhibitory concentration against Pseudomonas aeruginosa (X528); conditions: Pseudomonas aeruginosa; read-out: MIC; in short: as §1
[10] = tested on: Providencia rettgeri; assay: Minimum inhibitory concentration against Proteus rettgeri (C24); conditions: Providencia rettgeri; read-out: MIC; in short: as §1
[11] = tested on: Salmonella; assay: Minimum inhibitory concentration against Salmonella (X514); conditions: Salmonella; read-out: MIC; in short: as §1
[12] = tested on: Staphylococcus epidermidis; assay: Minimum inhibitory concentration against Staphylococcus epidermidis (222); conditions: Staphylococcus epidermidis; read-out: MIC; in short: as §1
[13] = tested on: Streptococcus pyogenes; assay: Minimum inhibitory concentration against Streptococcus pyogenes (C203); conditions: Streptococcus pyogenes; read-out: MIC; in short: as §1
[14] = tested on: Streptococcus pneumoniae; assay: Minimum inhibitory concentration against Streptococcus pneumoniae (PARK); conditions: Streptococcus pneumoniae; read-out: MIC; in short: as §1
[15] = tested on: Staphylococcus aureus; assay: Minimum inhibitory concentration against Staphylococcus aureus (X1.1); conditions: Staphylococcus aureus; read-out: MIC; in short: as §1

MIC [1] [µg/mL] | MIC [2] [µg/mL] | MIC [3] [µg/mL] | MIC [4] [µg/mL] | MIC [5] [µg/mL] | MIC [6] [µg/mL] | MIC [7] [µg/mL] | MIC [8] [µg/mL] | MIC [9] [µg/mL] | MIC [10] [µg/mL] | MIC [11] [µg/mL] | MIC [12] [µg/mL] | MIC [13] [µg/mL] | MIC [14] [µg/mL] | MIC [15] [µg/mL] | Compound
> 128 | 1 (≈ 2.12 µM) | 0.25 (≈ 0.53 µM) | 1 (≈ 2.12 µM) | 0.5 (≈ 1.06 µM) | > 128 | 0.125 (≈ 0.265 µM) | 4 (≈ 8.48 µM) | > 128 | 0.25 (≈ 0.53 µM) | 0.06 (≈ 0.127 µM) | 16 (≈ 33.9 µM) | 2 (≈ 4.24 µM) | 0.06 (≈ 0.127 µM) | 8 (≈ 17 µM) | CO/N=C(/C(=O)N[C@@H]1C(=O)N2C(C(=O)O)=C(S(=O)(=O)C(C)C)CC[C@H]12)c1csc(N)n1
> 128 | 0.5 (≈ 1.06 µM) | 0.06 (≈ 0.128 µM) | 0.5 (≈ 1.06 µM) | 0.25 (≈ 0.532 µM) | > 128 | 0.06 (≈ 0.128 µM) | 2 (≈ 4.26 µM) | > 128 | 1 (≈ 2.13 µM) | 0.125 (≈ 0.266 µM) | 8 (≈ 17 µM) | 0.015 (≈ 0.0319 µM) | 0.03 (≈ 0.0639 µM) | 4 (≈ 8.52 µM) | CO/N=C(/C(=O)N[C@@H]1C(=O)N2C(C(=O)O)=C(S(=O)(=O)C3CC3)CC[C@H]12)c1csc(N)n1
> 128 | 1 (≈ 2.12 µM) | 0.125 (≈ 0.265 µM) | 1 (≈ 2.12 µM) | 0.25 (≈ 0.53 µM) | > 128 | 0.125 (≈ 0.265 µM) | 2 (≈ 4.24 µM) | > 128 | 4 (≈ 8.48 µM) | 0.125 (≈ 0.265 µM) | 8 (≈ 17 µM) | 0.03 (≈ 0.0636 µM) | 0.03 (≈ 0.0636 µM) | 8 (≈ 17 µM) | CCCS(=O)(=O)C1=C(C(=O)O)N2C(=O)[C@@H](NC(=O)/C(=N/OC)c3csc(N)n3)[C@H]2CC1
> 128 | 8 (≈ 15.8 µM) | 2 (≈ 3.96 µM) | 8 (≈ 15.8 µM) | 0.25 (≈ 0.495 µM) | > 128 | 1 (≈ 1.98 µM) | > 128 | > 128 | 1 (≈ 1.98 µM) | 0.25 (≈ 0.495 µM) | 16 (≈ 31.6 µM) | 1 (≈ 1.98 µM) | 0.06 (≈ 0.119 µM) | 8 (≈ 15.8 µM) | CO/N=C(/C(=O)N[C@@H]1C(=O)N2C(C(=O)O)=C(S(=O)(=O)c3ccccc3)CC[C@H]12)c1csc(N)n1
> 128 | 8 (≈ 15.3 µM) | 2 (≈ 3.81 µM) | 8 (≈ 15.3 µM) | 0.25 (≈ 0.477 µM) | > 128 | 1 (≈ 1.91 µM) | 2 (≈ 3.81 µM) | > 128 | 16 (≈ 30.5 µM) | 4 (≈ 7.63 µM) | 8 (≈ 15.3 µM) | 0.03 (≈ 0.0572 µM) | 0.03 (≈ 0.0572 µM) | 4 (≈ 7.63 µM) | CO/N=C(/C(=O)N[C@@H]1C(=O)N2C(C(=O)O)=C(S(=O)(=O)c3c(C)noc3C)CC[C@H]12)c1csc(N)n1
> 128 | 1 (≈ 2.19 µM) | 0.06 (≈ 0.131 µM) | – | 0.25 (≈ 0.546 µM) | > 128 | 0.06 (≈ 0.131 µM) | 2 (≈ 4.37 µM) | > 128 | 0.125 (≈ 0.273 µM) | 0.06 (≈ 0.131 µM) | 16 (≈ 35 µM) | 0.03 (≈ 0.0656 µM) | 0.03 (≈ 0.0656 µM) | 8 (≈ 17.5 µM) | CCS(=O)(=O)C1=C(C(=O)O)N2C(=O)[C@@H](NC(=O)/C(=N/OC)c3csc(N)n3)[C@H]2CC1
